CAL PDZ FP-1 = inhibitors of human CAL PDZ peptide binding; inhibition, % at 24.9 µM; purified CAL PDZ, TMR-peptide fluorescence polarization, 1 h; Q9HD26; 300,000 tested, 0.92% active; AID 602252;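 active = mean inhibition of at least 30% with at least half of replicates also reaching 30%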
Tn7 DDE FP = DD(E)-Tn7 binding inhibition, primary FP screen | P02675 | FP displacement of FITC-Tn7 peptide from fibrin DD(E); 0% = median of compound wells per plate | inhibition, % at 8.3 µM | 370,000 tested, 0.13% active | AID 720508;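 active = inhibition above the mean of compounds falling within the control limits plus 3 SD of them, cut at about 14% in these data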
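Assay system: Fibrin-DD(E) protein isolated from polymerized human fibrin clots; read-out basis: percent inhibition; medium: Tris/NaCl/CaCl2 buffer, pH 7.8; signal: FP measurement; incubation: 10 min plus 3 h, room temperature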
GRK2 inh = blocks RNA aptamer binding to human GRK2 | P25098 | bead flow cytometry, FAM-aptamer displacement from GRK2 | inhibition of aptamer binding, % at 10 µM | 330,000 tested, 0.59% active | AID 488847;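 active = inhibition of aptamer binding above 40%, roughly 3 SD of noise, on plates passing a quality check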;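 note: median bead fluorescence of bound FAM aptamer so fluorescent compounds give negative values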
Target sequence (P25098 whole entry, looked up): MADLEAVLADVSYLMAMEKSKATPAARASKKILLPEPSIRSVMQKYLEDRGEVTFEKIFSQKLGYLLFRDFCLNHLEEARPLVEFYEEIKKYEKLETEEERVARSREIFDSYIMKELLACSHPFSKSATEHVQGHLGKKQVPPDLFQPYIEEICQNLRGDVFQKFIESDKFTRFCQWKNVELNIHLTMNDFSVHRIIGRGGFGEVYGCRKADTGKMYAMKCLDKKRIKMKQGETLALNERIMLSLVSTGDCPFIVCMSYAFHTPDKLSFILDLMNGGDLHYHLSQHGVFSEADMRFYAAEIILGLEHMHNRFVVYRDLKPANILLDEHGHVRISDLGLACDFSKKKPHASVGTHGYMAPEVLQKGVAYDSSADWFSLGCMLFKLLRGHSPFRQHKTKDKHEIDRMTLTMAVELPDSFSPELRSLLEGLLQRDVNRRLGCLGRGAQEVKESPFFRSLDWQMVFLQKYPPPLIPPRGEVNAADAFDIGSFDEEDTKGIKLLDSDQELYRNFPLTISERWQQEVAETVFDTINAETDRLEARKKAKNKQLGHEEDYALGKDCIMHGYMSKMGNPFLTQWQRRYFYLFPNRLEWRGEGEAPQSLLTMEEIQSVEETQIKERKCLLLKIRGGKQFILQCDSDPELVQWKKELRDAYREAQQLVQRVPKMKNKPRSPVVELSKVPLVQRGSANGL
ARNT TACC3 PPI = disrupts binding between human ARNT and TACC3; Q9Y6A5; AlphaScreen His-ARNT PAS-B/GST-TACC3 binding, luminescence; TACC3 fragment carries E629A point mutation; inhibition, % at 9.99 µM; 390,000 tested, 0.66% active;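 active = mean inhibition of replicates at least 50% and at least half of replicates each reaching 50%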
CAL PDZ FP-2 = blocks peptide binding to human CAL PDZ domain; purified CAL PDZ, TMR-peptide fluorescence polarization, 1 h; inhibition, % at 20 µM; Q9HD26; 330,000 tested, 0.02% active;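 active = highest replicate inhibition of at least 40%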
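Control set: unlabelled peptide and DMSO controls / Material: purified CerCALP PDZ construct / Timing: 1 h incubation at room temperature before polarization reading / Doses: 20 µM, one dose / Detection: fluorescence polarization (mP)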
Tn6 DDE FP = inhibitors of Tn6 peptide binding to human fibrin DD(E) | 370,000 tested, 0.21% active | Fibrin DD(E) TRITC-Tn6 fluorescence polarization displacement | inhibition, % at 8.3 µM | P02675;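 active = inhibition above a per-campaign cutoff: mean of compounds within control limits plus 3 SD, cut at about 15% in these data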
GRK2 inh confirm = human GRK2 inhibition confirmation, cherry pick 1 | 2,000 tested, 4% active | bead-bound GRK2, FAM-aptamer displacement, flow cytometry | shares compounds with GRK2 inh | aptamer displacement, % at 10 µM | AID 504451;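 active = aptamer displacement above 40%, near three times the noise of non-fluorescent compounds, on plates passing quality checks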;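 note: negative values mostly reflect intrinsic compound fluorescence rather than true enhancement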
Aptamer quench 1 = quenches fluorescent RNA aptamer, GRK2 hit artifact. shares compounds with GRK2 inh. Fluorescent RNA aptamer beads, quenching, flow cytometry; active compounds read high. fluorescence change (kMESF span), kMESF (test concentration not listed). 110 tested, under 10 active. AID 504521;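 active = compounds whose bead fluorescence drops by more than 37 kMESF across the dose range, marking them as dye quenchers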
Aptamer quench SP = quenches fluorescent RNA aptamer, GRK2 hit artifact | shares compounds with GRK2 inh | fluorescence response (% of DMSO), % at 10 µM | Carboxyfluorescein RNA aptamer on beads, flow cytometry quenching; active compounds read low | 2,000 tested, under 10 active;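 active = compounds that quench the bead-bound fluorescent RNA probe, cutting fluorescence to under half of the solvent control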;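 note: counterscreen run without GRK2 so only probe quenching by compound is measured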
GRK2 confirm 2 = confirmation of human GRK2 inhibitors binding RNA aptamer site. shares compounds with GRK2 inh. bead-bound GRK2, FAM-aptamer displacement, flow cytometry. inhibition of aptamer binding, % at 10 µM. 360 tested, under 10 active. AID 504782;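 active = inhibition of aptamer binding above 40%, about triple the noise seen with nonglowing compounds, on plates passing quality control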;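 note: negative values mostly come from compounds that fluoresce themselves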
Aptamer quench 2 = counter-screen for GRK2 aptamer inhibitors: fluorescent aptamer quenchers; shares compounds with GRK2 inh; Streptavidin beads, FAM-RNA aptamer fluorescence quenching, flow cytometry; change in fluorescence (kMESF span), kMESF (concentration not given with the values); 25 tested, under 10 active; AID 504819;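 active = compounds quenching the bead-bound labeled aptamer, with fluorescence dropping by more than 37 kMESF over the dose range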
FAM quench CP2 = counter-screen for GRK2 binding hits: quenchers of fluorescent RNA aptamer. shares compounds with GRK2 inh. carboxyfluorescein RNA aptamer beads, flow cytometry quenching; active compounds read low. fluorescence response vs DMSO, % at 10 µM. 360 tested, under 10 active. AID 588494;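 active = response vs DMSO under 50%, meaning signal dropped by over half, treated as fluorescence quencher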;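 note: labelled aptamer on streptavidin beads without GRK2 as a quench counter-screen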
Numbers stand for hits; 0 = inactive; - = no result given. The list is not random: actives were taken first. Their share in the collection is about 1.8%.

SMILES	CAL PDZ FP-1	Tn7 DDE FP	GRK2 inh	ARNT TACC3 PPI	CAL PDZ FP-2	Tn6 DDE FP	GRK2 inh confirm	Aptamer quench SP	others
C[C@H]1CN([C@@H](C)CO)C(=O)c2cc(NC(=O)C3CCCCC3)ccc2O[C@@H]1CN(C)Cc1ccccc1	-	-	-	0	-	-	-	-
CCC(=O)Nc1ccc2c(c1)OC[C@H](C)N(C(=O)COC)C[C@@H](C)[C@H](OC)CN(C)C2=O	-	-	-	0	-	-	-	-
CC(C)NC(=O)NCC[C@H]1CC[C@@H](NS(=O)(=O)c2ccc(Oc3ccccc3)cc2)[C@H](CO)O1	-	-	-	0	-	-	-	-
Cc1ccc(NS(=O)(=O)c2ccc(C(=O)Nc3nncs3)cc2)cc1	0	0	0	0	0	0	-	-
CC(=O)Nc1nc(-c2ccccc2)cc(-c2ccco2)c1C#N	-	0	80	0	0	0	0	0
COc1ccc(S(=O)(=O)N2CCN(C(=O)c3cc4c(s3)CCC4)CC2)cc1	0	0	82.0	0	0	0	0	0
C[C@@H]1CN([C@@H](C)CO)C(=O)c2cc(NC(=O)Nc3ccc(F)cc3)ccc2O[C@@H](C)CCCCO[C@@H]1CN(C)C(=O)c1ccccc1	-	-	-	0	-	-	-	-
CCN(CC(=O)Nc1ccc(NC(C)=O)cc1)C(=O)C1CC(=O)N(CCc2ccc(OC)c(OC)c2)C1 (stereo not drawn)	0	0	92	0	0	0	0	0
C[C@@H]1CCCCO[C@H](CN(C)Cc2ccc3c(c2)OCO3)[C@H](C)CN([C@@H](C)CO)C(=O)c2cc(NC(=O)Nc3ccc(C(F)(F)F)cc3)ccc2O1	-	-	-	0	-	-	-	-
O=C(CNC(=O)c1ccc(Br)o1)NCC1CCCCC1	-	0	0	0	0	0	-	-
CC1(C)NC(=O)N(CC(=O)Nc2ccc(-n3cnnn3)cc2)C1=O	0	0	0	0	0	0	0	0
COc1ccc(NC(=O)COC(=O)c2c3c(nc4ccccc24)CCCC3)cc1	0	0	0	0	0	0	-	-
Cc1onc(-c2ccccc2)c1-c1ccnn1C(=O)NC(C)C	0	0	0	0	0	0	-	-
COc1ccc(NC(=O)CSc2ccccc2)c([N+](=O)[O-])c1	0	0	0	0	0	0	-	-
CCN(CC)C(=O)Cc1cc(C(=O)O)c2ccccc2n1	0	0	0	0	0	0	0	0
Cc1ccc(NC(=O)c2ccc3snnc3c2)cc1	0	0	0	0	0	0	-	-
C[C@@H]1CCCCO[C@@H](CN(C)C(=O)c2ccccc2)[C@H](C)CN([C@H](C)CO)C(=O)c2cc(NC(=O)Nc3ccccc3)ccc2O1	-	-	-	0	-	-	-	-
COc1ccc(-c2cnc3c(c2)C(=O)N([C@H](C)CO)C[C@@H](C)[C@@H](CN(C)Cc2cccnc2)O3)cc1	-	-	-	0	-	-	-	-
COc1ccc2oc(C(=O)N(Cc3ccco3)Cc3cccs3)c(C)c2c1	0	0	80	0	0	0	0	0
CSc1nc2sc3c(c2c(=O)n1C)CCC3	71	0	0	0	0	0	-	-	GRK2 confirm 2=0;FAM quench CP2=0
COc1ccc(CC2S/C(=N/N=C/c3ccc(O)cc3)NC2=O)cc1 (stereo not drawn)	0	0	100.0	0	0	0	0	0
COc1ccc(CN(C)C(=O)c2cccc(S(=O)(=O)N3CCCc4ccccc43)c2)c(OC)c1OC	0	0	-	0	0	0	0	0
COCCCNC(=O)CNC(=O)c1nn(-c2ccc(OC)cc2OC)c(=O)c2ccccc12	0	0	0	0	0	0	0	0
COC(=O)CCC(=O)Nc1ccc(S(=O)(=O)Nc2cc(OC)nc(OC)n2)cc1	0	0	0	0	0	0	0	0
CNC(=O)c1c[nH]c2ccc(S(=O)(=O)Nc3ccccc3F)cc2c1=O	0	0	93.0	0	0	0	0	0
SMILES	CAL PDZ FP-1	Tn7 DDE FP	GRK2 inh	ARNT TACC3 PPI	CAL PDZ FP-2	Tn6 DDE FP	GRK2 inh confirm	Aptamer quench SP	others
CCOc1ccccc1NC(=O)CCS(=O)(=O)c1ccc(OC)cc1	0	0	0	0	0	0	-	-	GRK2 confirm 2=0;FAM quench CP2=0
COCCNc1nc2c(c(=O)n(C)c(=O)n2C)n1CCCc1ccccc1	-	0	-	-	-	0	-	-
CCC(=O)Nc1ccc2c(c1)C(=O)N(C)[C@@H]1CC[C@H](CC(=O)NCC3CC3)O[C@H]1CO2	-	-	-	0	-	-	-	-
CC(=O)N1CCSc2ccc(S(=O)(=O)NCCc3ccc(C)cc3)cc21	0	0	0	0	0	0	-	-
Cc1cccc(NC(=O)CCc2ccccc2)c1C	-	0	85	0	0	0	0	0
C=CCn1c(SCC(=O)NCC)nc2sc3c(c2c1=O)CCC3	-	0	0	0	0	0	-	-	GRK2 confirm 2=0;FAM quench CP2=0
O=C(O)CC/C(=N/NC(=O)CNC(=O)c1ccc2c(c1)OCCO2)c1ccccc1	0	0	0	0	0	0	0	0
CC(=O)Nc1cccc(C(=O)OCC(=O)NC(=O)NC2CCCC2)c1	-	0	-	-	-	0	-	-
O=C(O)CSc1nnc(-c2cccc(S(=O)(=O)N3CCOCC3)c2)n1-c1cccc(Cl)c1	0	0	0	0	0	0	-	-
Cc1ccccc1C(=O)N/N=C/c1ccccn1	0	0	0	0	0	0	-	-
CNc1nc(Nc2ccccc2)nc(OCC(F)(F)F)n1	0	0	0	0	0	0	-	-
